Reference: ChEMBL document CHEMBL1177892, “Synthesis, anti-inflammatory and ulcerogenicity studies of some substituted pyrimido[1,6-a]azepine derivatives” (Eur J Med Chem, 2010)

Assays:
[1] = test system: Rattus norvegicus; assay: Antiinflammatory activity in albino rat assessed as inhibition of carrageenan-induced paw oedema at […], ip administered 1 hr before carrageenan challenge measured after 3 hrs relative to control; format: functional; design: scale not given: the % may be the effect or the level left; conditions: in the assay text read “relative to diclofenac sodium” for “relative to control”
Procedure, shortened: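 Albino rats of both sexes (120–150 g) were pre-hydrated with 3 ml water/rat by gastric tube. Oedema was induced by s.c. sub-plantar injection of 1% carrageenan gel into the right hind paw. Right and left paw dorso-ventral thickness was read with dial calipers at 1, 2 and 3 h. Inhibition % = (1 − Lt/Lc) × 100, using mean paw-thickness increase of treated versus control rats.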

[2] = test system: Rattus norvegicus; assay: Toxicity in albino rat at 20 mg/kg assessed as ulcerogenicity; conditions: in vivo
[3] = test system: Rattus norvegicus; assay: Antiinflammatory activity in ip dosed albino rat assessed as inhibition of carrageenan-induced paw oedema administered 1 hr before carrageenan challenge measured after 3 hrs relative to control; format: functional, organism-based
Procedure, shortened: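 Carrageenan paw-oedema model in albino rats of both sexes (120–150 g), water-loaded with 3 ml by gastric tube. […] was calculated from doses of […], with paw-thickness inhibition read 3 h after sub-plantar injection of 1% carrageenan. Inhibition % = (1 − Lt/Lc) × 100.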

[4] = test system: Rattus norvegicus; assay: Toxicity in albino rat at 20 mg/kg assessed as ulcer index; conditions: in vivo

Row | Compound | Activity [1] [%] | Activity [2] [%] | ED50 [3] [µmol/kg] | UI [4]
1 | N#CC1=C(NCC(=O)N2CCOCC2)N(c2ccccc2)C(=O)N2CCCCC(N3CCCC3)C12 (stereo not drawn) | 83.9 | – | – | –
2 | COc1ccc(N/C=N/C2=C(C#N)C3C(N4CCCC4)CCCCN3C(=O)N2c2ccccc2)cc1 (stereo not drawn) | 57.3 | – | – | –
3 | COC(=O)C(=O)NC1=C(C#N)C2C(N3CCCC3)CCCCN2C(=O)N1c1ccccc1 (stereo not drawn) | 100.79 | 1 | 10.6 | 2.2
4 | N#CC1=C(NCN2CCOCC2)N(c2ccccc2)C(=O)N2CCCCC(N3CCCC3)C12 (stereo not drawn) | 50.68 | – | – | –
5 | N#CC1=C(NCC(=O)N2CCCC2)N(c2ccccc2)C(=O)N2CCCCC(N3CCCC3)C12 (stereo not drawn) | 63.93 | – | – | –
6 | N#CC1=C(/N=C/c2ccc([N+](=O)[O-])cc2)N(c2ccccc2)C(=O)N2CCCCC(N3CCCC3)C12 (stereo not drawn) | 104.68 | 2 | 7.14 | 3.6
7 | N#CC1=C(/N=C/Nc2ccccc2)N(c2ccccc2)C(=O)N2CCCCC(N3CCCC3)C12 (stereo not drawn) | 90.52 | – | – | –
8 | O=C([O-])Cc1ccccc1Nc1c(Cl)cccc1Cl.[Na+] [DICLOFENAC SODIUM] | – | 6 | 7.26 | 9
9 | N#CC1=C(NCC(=O)N2CCCCC2)N(c2ccccc2)C(=O)N2CCCCC(N3CCCC3)C12 (stereo not drawn) | 61.07 | – | – | –
10 | N#CC1=C(NC(=O)Cc2ccccc2Nc2c(Cl)cccc2Cl)N(c2ccccc2)C(=O)N2CCCCC(N3CCCC3)C12 (stereo not drawn) | 76.71 | – | – | –
11 | N#CC1=C(NCN2CCCCC2)N(c2ccccc2)C(=O)N2CCCCC(N3CCCC3)C12 (stereo not drawn) | 48.05 | – | – | –
12 | N#CC1=C(N)N(c2ccccc2)C(=O)N2CCCCC(N3CCCC3)C12 (stereo not drawn) | 102.85 | – | 6.61 | –
13 | CCOC(=O)C(=O)NC1=C(C#N)C2C(N3CCCC3)CCCCN2C(=O)N1c1ccccc1 (stereo not drawn) | 104.45 | 1 | 9.13 | 2.5
14 | N#CC1=C(/N=C/Nc2ccc([N+](=O)[O-])cc2)N(c2ccccc2)C(=O)N2CCCCC(N3CCCC3)C12 (stereo not drawn) | 97.71 | 3 | – | 4.8
15 | N#CC1=C(NCN2CCCC2)N(c2ccccc2)C(=O)N2CCCCC(N3CCCC3)C12 (stereo not drawn) | 40.29 | – | – | –
16 | N#CC1=C(NCC(=O)O)N(c2ccccc2)C(=O)N2CCCCC(N3CCCC3)C12 (stereo not drawn) | 101.82 | 4 | 10.3 | 5.4
17 | N#CC1=C(NC(=O)c2ccccc2O)N(c2ccccc2)C(=O)N2CCCCC(N3CCCC3)C12 (stereo not drawn) | 74.65 | – | – | –
18 | COc1ccc(/C=N/C2=C(C#N)C3C(N4CCCC4)CCCCN3C(=O)N2c2ccccc2)cc1 (stereo not drawn) | 85.91 | – | – | –
19 | N#CC1=C(/N=C/c2ccccc2)N(c2ccccc2)C(=O)N2CCCCC(N3CCCC3)C12 (stereo not drawn) | 95.9 | – | – | –
20 | N#Cc1c2n(c(=O)n(-c3ccccc3)c1=N)CCCCC2N1CCCC1 (stereo not drawn) | 106.62 | – | 8.5 | –
